The source of these data is ChEMBL document CHEMBL4024779, “Novel Terminal Bipheny-Based Diapophytoene Desaturases (CrtN) Inhibitors as Anti-MRSA/VISR/LRSA Agents with Reduced hERG Activity” (J Med Chem, 2018).

In series [1] the target is T1, 4,4'-diapophytoene desaturase (4,4'-diaponeurosporene-forming) (Staphylococcus aureus (strain USA300), UniProt Q2FDU6).
T1 sequence (Q2FDU6 whole entry): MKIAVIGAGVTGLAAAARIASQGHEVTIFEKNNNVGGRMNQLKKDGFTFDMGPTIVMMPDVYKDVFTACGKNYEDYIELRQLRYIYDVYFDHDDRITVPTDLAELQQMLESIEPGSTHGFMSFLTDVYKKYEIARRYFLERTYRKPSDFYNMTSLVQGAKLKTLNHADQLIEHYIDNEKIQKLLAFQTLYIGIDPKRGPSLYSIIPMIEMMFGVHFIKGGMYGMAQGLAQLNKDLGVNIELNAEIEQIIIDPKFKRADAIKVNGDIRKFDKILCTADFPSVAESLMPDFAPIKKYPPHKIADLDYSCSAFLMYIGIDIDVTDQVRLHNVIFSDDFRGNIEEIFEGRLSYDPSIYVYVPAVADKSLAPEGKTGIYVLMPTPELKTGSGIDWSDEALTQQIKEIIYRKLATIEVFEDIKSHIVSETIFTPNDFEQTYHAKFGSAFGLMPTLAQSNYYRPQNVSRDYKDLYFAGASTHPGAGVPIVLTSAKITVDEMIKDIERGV
Kind of series: Inhibition of CrtN in methicillin-resistant Staphylococcus aureus LAC USA300 assessed as reduction in staphyloxanthin levels after 48 hrs by spectrophotometric method-based pigment inhibition assay.

In another series the test system is HepG2. Kind of series: Cytotoxicity against human HepG2 cells after 43 hrs by Alamar blue dye-based fluorescence assay. The series is classed as cell-based. As to conditions: HepG2, 43 h. Background: Resazurin is reduced to fluorescent resorufin, in cell work by metabolically active cells.
A short description of series [2]: Aqueous solubility of compound after 24 hrs by HPLC method. The series is classed as physicochemical.
The next series concerns Liver. The series is described as follows: In-vitro intrinsic clearance in human liver microsomes at 2 uM after 60 mins in presence of NADPH by LC-MS/MS method. The series is classed as ADME, microsome. As to conditions: 1 h. A general note: Liver microsomes are vesicles of endoplasmic reticulum, rich in cytochrome P450 enzymes.
In another series the test system is Trichophyton rubrum. Kind of series: In vitro antifungal activity against Trichophyton rubrum after 7 days by serial dilution method. As to conditions: 168 h. The series is classed as functional.
For a further series, the system named is Nannizzia gypsea. Kind of series: In vitro antifungal activity against Microsporum gypseum after 7 days by serial dilution method. The series is classed as functional. The following applies: 168 h.
The next series concerns Trichophyton verrucosum. Kind of series: In vitro antifungal activity against Trichophyton verrucosum after 7 days by serial dilution method. The series is classed as functional. The following applies: 168 h.
Series [3] relates to Staphylococcus aureus. The series is described as follows: Chemo-sensitization activity in non-pigmented Staphylococcus aureus Newman assessed as increase in H2O2-induced bacterial death by measuring survival rate at 1 uM pre-incubated for 24 hrs followed by H2O2 addition measured after 30 mins by serial dilution method (reference value: 33.3%). The series is classed as functional. Put shortly: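 S. aureus Newman was pre-incubated with 1 µM compound, with N-acetylcysteine as antioxidant control, or mock-treated. Cells were then exposed to 1.5% H2O2. Percent bacterial survival was compared with the mock-treated culture.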

The subject of series [4] is Staphylococcus aureus. Kind of series: In vivo anti-virulence activity against Staphylococcus aureus Newman infected in BALB/c mouse model assessed as reduction in bacterial load in kidneys at 0.4 mg bid for 4.5 days administered intraperitoneally 24 hrs prior to infection by serial dilution method. The series is classed as functional, organism-based. Put shortly: (§1)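 Mice (n=10 per group) got 2.3 × 10^7 CFU S. aureus Newman by retro-orbital injection. Compound was given intraperitoneally b.i.d., either 24 h before infection (4.5 d) or 6 h after infection (3.5 d). Mice were sacrificed after 4.5 d and CFU counted in kidneys and hearts. Groups were compared by two-tailed Mann-Whitney test.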

Series [5] deals with Staphylococcus aureus. The series is described as follows: In vivo anti-virulence activity against Staphylococcus aureus Newman infected in BALB/c mouse model assessed as reduction in bacterial load in kidneys at 0.1 mg bid for 4.5 days administered intraperitoneally 24 hrs prior to infection by serial dilution method. The series is classed as functional, organism-based. Put shortly:
as §1

The subject of series [6] is Staphylococcus aureus. Kind of series: In vivo anti-virulence activity against Staphylococcus aureus Newman infected in BALB/c mouse model assessed as reduction in bacterial load in kidneys at 0.4 mg bid for 3.5 days administered intraperitoneally 6 hrs post infection by serial dilution method. The series is classed as functional, organism-based. Put shortly:
as §1

For series [7], the system named is Staphylococcus aureus. Kind of series: In vivo anti-virulence activity against Staphylococcus aureus Newman infected in BALB/c mouse model assessed as reduction in bacterial load in heart at 0.1 mg bid for 4.5 days administered intraperitoneally 24 hrs prior to infection by serial dilution method. The series is classed as functional, organism-based. An outline of the steps:
as §1

In series [8] the test system is Staphylococcus aureus. Kind of series: In vivo anti-virulence activity against Staphylococcus aureus Newman infected in BALB/c mouse model assessed as reduction in bacterial load in heart at 0.4 mg bid for 3.5 days administered intraperitoneally 6 hrs post infection by serial dilution method. The series is classed as functional, organism-based. Put shortly:
as §1

Series [9] concerns Staphylococcus aureus. The series is described as follows: In vivo anti-virulence activity against Staphylococcus aureus Newman infected in BALB/c mouse model assessed as reduction in bacterial load in heart at 0.1 mg bid for 3.5 days administered intraperitoneally 6 hrs post infection by serial dilution method. The series is classed as functional, organism-based. Put shortly:
as §1

Series [10] relates to Staphylococcus aureus. Kind of series: In vivo anti-virulence activity against methicillin-resistant Staphylococcus aureus Mu50 infected in BALB/c mouse model assessed as reduction in bacterial load in kidneys at 0.1 mg bid for 3.5 days administered intraperitoneally 6 hrs post infection by serial dilution method. The series is classed as functional. More on the design: scale not given: the % may be the effect or the level left. Put shortly:
(§2)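 Mice (n=10 per group) infected retro-orbitally with S. aureus Mu50 (1.1 × 10^9 or 1.3 × 10^9 CFU) or NRS271 (2.3 × 10^8 CFU). Compound given i.p. b.i.d., either 6 h after infection for 3.5 d or 24 h before infection for 4.5 d. Mice killed after 4.5 d; log10 CFU per organ counted in kidneys and hearts. Two-tailed Mann−Whitney test.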

Series [11] deals with Staphylococcus aureus. The series is described as follows: In vivo anti-virulence activity against methicillin-resistant Staphylococcus aureus Mu50 infected in BALB/c mouse model assessed as reduction in bacterial load in heart at 0.4 mg bid for 4.5 days administered intraperitoneally 24 hrs prior to infection by serial dilution method. The series is classed as functional. More on the design: scale not given: the % may be the effect or the level left. An outline of the steps:
as §2

Series [12] deals with Staphylococcus aureus. Kind of series: In vivo anti-virulence activity against methicillin-resistant Staphylococcus aureus Mu50 infected in BALB/c mouse model assessed as reduction in bacterial load in heart at 0.4 mg bid for 3.5 days administered intraperitoneally 6 hrs post infection by serial dilution method. The series is classed as functional. Also noted: scale not given: the % may be the effect or the level left. An outline of the steps:
as §2

Series [13] deals with Staphylococcus aureus. Kind of series: In vivo anti-virulence activity against methicillin-resistant Staphylococcus aureus NRS271 infected in BALB/c mouse model assessed as reduction in bacterial load in heart at 0.4 mg bid for 4.5 days administered intraperitoneally 24 hrs prior to infection by serial dilution method. The series is classed as functional. Also noted: scale not given: the % may be the effect or the level left. An outline of the steps:
as §2

The test system of series [14] is Staphylococcus aureus. The series is described as follows: In vivo anti-virulence activity against methicillin-resistant Staphylococcus aureus NRS271 infected in BALB/c mouse model assessed as reduction in bacterial load in heart at 0.1 mg bid for 4.5 days administered intraperitoneally 24 hrs prior to infection by serial dilution method. The series is classed as functional. More on the design: scale not given: the % may be the effect or the level left. Put shortly: as §2

Series [15] relates to Staphylococcus aureus. The series is described as follows: In vivo anti-virulence activity against methicillin-resistant Staphylococcus aureus NRS271 infected in BALB/c mouse model assessed as reduction in bacterial load in heart at 0.4 mg bid for 3.5 days administered intraperitoneally 6 hrs post infection by serial dilution method. The series is classed as functional. Also noted: scale not given: the % may be the effect or the level left. An outline of the steps:
as §2

Series [16] relates to Staphylococcus aureus. The series is described as follows: In vivo anti-virulence activity against methicillin-resistant Staphylococcus aureus NRS271 infected in BALB/c mouse model assessed as reduction in bacterial load in heart at 0.1 mg bid for 3.5 days administered intraperitoneally 6 hrs post infection by serial dilution method. The series is classed as functional. Also noted: scale not given: the % may be the effect or the level left. An outline of the steps: as §2

The subject of series [17] is Staphylococcus aureus. The series is described as follows: Antibacterial activity against Staphylococcus aureus Newman derived after 12 passage by broth dilution method. The series is classed as functional. In general terms: Dilution methods test growth across graded concentrations, often in twofold steps.
Series [18] deals with T2, 4,4'-diapophytoene desaturase (4,4'-diaponeurosporene-forming) (Staphylococcus aureus (strain Newman), UniProt O07855).
T2 sequence (O07855 whole entry): T1 sequence (Q2FDU6 whole entry)
Kind of series: Inhibition of CrtN in Staphylococcus aureus Newman after 12 resistant development passages under 0.15% v/v H2O2 assessed as reduction in staphyloxanthin levels under IC90 level after 48 hrs by spectrophotometric method-based pigment inhibition assay. More on the design: species or system Staphylococcus aureus subsp. aureus str. Newman.

Active and inactive are the calls of the source. The calls are words filed in the database; no cut-off is given here.

With `CN(C/C=C/c1ccc(-c2ccccc2)cc1)Cc1cccc2cc[nH]c12.Cl`, the IC50 was determined as 4 nM in series [1], 21900 nM with HepG2 and 2.6 nM in series [18]. For the same compound, the solubility at 24 h in series [2] is 0.2 mg/mL. The CLH with Liver came to 20 µL/min/mg. In addition, the MIC80 in the series on Trichophyton rubrum, with Nannizzia gypsea and in the series with Trichophyton verrucosum was greater than 64 mg/L throughout. Moreover, in the series on Staphylococcus aureus [3], the outcome was Active. Besides, the outcome in the series on Staphylococcus aureus [4], with Staphylococcus aureus [5], in the series on Staphylococcus aureus [6], in the series on Staphylococcus aureus [7], in the series on Staphylococcus aureus [8] and with Staphylococcus aureus [9] was inactive. The Activity in the series with Staphylococcus aureus [10], with Staphylococcus aureus [11], with Staphylococcus aureus [12], with Staphylococcus aureus [13], in the series on Staphylococcus aureus [14] and in the series with Staphylococcus aureus [15] was greater than 95% each time. In addition, the Activity in the series with Staphylococcus aureus [16] is given as greater than 95%. This compound gave an IC90 in the series on Staphylococcus aureus [17] of 2.6 nM.
As to `CN(C/C=C/c1ccc(-c2ccccc2)cc1)Cc1coc2ccccc12.Cl`, the IC50 amounted to 1.9 nM in series [1], 106000 nM with HepG2 and 1.8 nM in series [18]. In addition, the solubility at 24 h in series [2] is 0.2 mg/mL. In the series on Liver, the CLH was found to be 1230 µL/min/mg. The MIC80 against Trichophyton rubrum was 64 mg/L; in the series with Nannizzia gypsea, 32 mg/L; with Trichophyton verrucosum, greater than 64 mg/L. Further, the survival at 1 µM in the series on Staphylococcus aureus [3] came to 3%. Moreover, the result with Staphylococcus aureus [4], with Staphylococcus aureus [5], with Staphylococcus aureus [6], in the series with Staphylococcus aureus [7], with Staphylococcus aureus [8] and with Staphylococcus aureus [9] was Active. Further, the Activity in the series on Staphylococcus aureus [10], in the series with Staphylococcus aureus [11], in the series on Staphylococcus aureus [12], with Staphylococcus aureus [13], in the series on Staphylococcus aureus [14] and with Staphylococcus aureus [15] was greater than 95% in each case. Also, in the series with Staphylococcus aureus [16], the Activity is on record as greater than 95%. Besides, the IC90 in the series with Staphylococcus aureus [17] came out at 1.8 nM.

As a reminder, the IC50 is the concentration needed to halve the response being measured. By solubility is commonly meant how much of the substance goes into solution per volume. Broadly, the MIC80 is an inhibitory concentration at the 80% level, which refers to growth in some studies and to a panel of isolates in others. Broadly, the IC90 is the concentration at which the effect reaches the 90% level.
